Assay outcomes from PubChem BioAssay.
T cruzi inh: blocks replication of Trypanosoma cruzi | T. cruzi beta-gal in NIH3T3, luminescence, 90 h | inhibition, % (concentration not given with the values) | 1.4% of 300,000 active | AID 1885;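 active = mean inhibition across valid replicates above about 55%, limit read from the data; inconclusive = mean below that limit but half or more replicates reach it; inactive = mean below it, under half of replicates reach it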;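 note: signal also drops with host cell toxicity which is not excluded here; higher percent means less beta-gal luminescence so fewer parasites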
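System – NIH/3T3 host cells with β-galactosidase reporter T. cruzi · Doses – single 50 nL compound addition per well in DMSO · Reagent – 5000 T. cruzi trypomastigotes/well · Medium – Low-serum DMEM with 2% FBS · Timing – ≥90 h infection period, 3 h prior cell attachment · Evaluation – parasite load inhibition, % · Technique – GalScreen luminescence, 60 min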
Glyco luc inh: blocks N-linked glycosylation in D54 reporter cells | 0.23% of 360,000 active | reporter increase, % at 12.5 µM | AID 588692 | D54 ERlucT glycosylation luciferase reporter, 24 h; percent of 100 nM tunicamycin response;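 active = mean luciferase reporter signal, scaled so untreated is 0 and the glycosylation-blocking control 100, at or above a set limit in every replicate; inconclusive = mean reaches the limit but not every replicate does; inactive = mean below the limit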;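 note: luciferase carries N-glycosylation sites so blocking glycosylation raises the light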
CaV13 ICDI inh: Disruptors of the CACNA1D IQ motif to Ca2+-dependent inactivation inhibitor domain association, primary screening, Förster resonance energy transfer in intact living …. HEK cells, CFP/YFP FRET ICDI-IQ, plate reader, 10 min; percent FRET-ratio fall versus neutral wells. 0.098% of 340,000 active. inhibition, % at 12.3 µM. AID 743397;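 active = mean replicate inhibition of at least 30% and at least 1% of replicates passing that level; inconclusive = only one of the two criteria is met; inactive = neither criterion is met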
PfHsp90 yeast 2: growth inhibition of yeast expressing Plasmodium Hsp90. S. cerevisiae expressing PfHsp90, BacTiter-Glo ATP, 48 h; yeast lacking PDR1 and PDR3 efflux regulators. inhibition, % at 9.4 µM. 0.32% of 310,000 active. AID 504621;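 active = every replicate shows inhibition above about 80%, whatever the replicate mean, limit read from the data; inconclusive = mean inhibition reaches the set limit but some replicate falls short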
HSF-1 act: increases HSF-1 driven luciferase reporter signal; 1.7% of 300,000 active; activation, % at 9 µM; NIH3T3-HGL HSF-1 luciferase reporter, MG132, 8 h; 100% = twice DMSO control signal;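 active = mean replicate activation of at least 50% with a set share of replicates each reaching 50%; inconclusive = only one of those two conditions met; inactive = mean below 50% and too few replicates reaching it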
PvdQ inh: P. aeruginosa PvdQ acylase inhibition; purified PvdQ acylase, fluorescence plate reader; inhibition, % at 10 µM; 0.063% of 340,000 active; AID 488965; in the data active = inhibition above about 30%, passing the limit was not always enough; inconclusive = no clear call, values can overlap the other calls
Of the large screens only hits and unclear results are named; the others gave an inactive call. Most compounds without a hit are left out; they make up all but 3% or so of the library.

O=c1oc2cc(Cl)ccc2n1CSc1nc2ccccc2s1	HSF-1 act 104.4 (no result: PfHsp90 yeast 2)
N#Cc1c(-c2ccc(Cl)cc2)n(O)c2ccccc12	none (no result: T cruzi inh, CaV13 ICDI inh, HSF-1 act)
Clc1nnc(N/N=C/c2ccccc2)c2ccccc12	none
O=C(Nc1cccc(S(=O)(=O)Nc2ccc(Cl)cc2)c1)c1cc2c(s1)CCCC2	T cruzi inh 65
O=C(N/N=C/C=C/c1ccco1)c1cnccn1	none
CCOc1ccc(C(=O)c2ccc([N+](=O)[O-])cc2Cl)cc1	T cruzi inh 60
Cc1cc(NC(=O)c2ccccc2)sc1C	HSF-1 act 60
CCOc1ncccc1C(=O)Nc1cc2c(cc1Br)OCCO2	Glyco luc inh 41.3 (no result: T cruzi inh, HSF-1 act)
Cc1ccc(CNC(=O)[C@@H](Cc2ccccc2)NC(=O)[C@H]2O[C@@H](n3ccc(N)nc3=O)[C@H](O)[C@@H]2O)o1	none (no result: T cruzi inh, Glyco luc inh, PfHsp90 yeast 2, HSF-1 act, PvdQ inh)
Cc1ccc2c(c1)COc1c3ccc(C(=O)NCC4CC4)cc3nn1-2	none
O=C(N/N=C\C=C\c1ccco1)c1cc(-c2ccc3ccccc3c2)n[nH]1	HSF-1 act 57
O=C1C=C(Nc2ccccc2C(=O)O)c2ccccc2C1=O	HSF-1 act 93
O=C(Nc1ccc2c(c1)CCC2)c1ccc(Cl)nc1	none
COc1ccc(C2=CC(=O)C[C@H](c3ccc(Cl)cc3)C2)cn1	none (no result: T cruzi inh, PfHsp90 yeast 2, HSF-1 act)
c1ccc(C2=Nn3c(nnc3-c3n[nH]c4c3CCC4)SC2)cc1	Glyco luc inh 38 (no result: PfHsp90 yeast 2)
Clc1cccc(CN2CCN(c3ncc(Cc4ccccc4)cn3)CC2)c1Cl	none (no result: T cruzi inh, Glyco luc inh, PfHsp90 yeast 2, HSF-1 act, PvdQ inh)
C[C@H](CO)N1C[C@H](C)[C@@H](CN(C)CC2CC2)OCc2cnnn2CCCC1=O	none (no result: T cruzi inh, PfHsp90 yeast 2, HSF-1 act, PvdQ inh)
O=C1N[C@@H](Cc2ccccc2)C(=O)N2[C@H]1CSCCS2(=O)=O	none (no result: T cruzi inh, Glyco luc inh, PfHsp90 yeast 2, HSF-1 act, PvdQ inh)
C=CCn1cccc(C(=O)Nc2ccc(C)cc2)c1=O	HSF-1 act 56
c1ccc(C2c3[nH]c4ccccc4c3CCN2Cc2cccn2-c2ccccn2)nc1 (centres undefined)	none
CCOP(=O)(OCC)c1nc(-c2cccc3ccccc23)oc1NCc1ccccc1	none (no result: PfHsp90 yeast 2)
COc1ccc(NC(=O)C2(C)CCCN(C(C)=O)C2)cc1F (centres undefined)	none (no result: T cruzi inh, PfHsp90 yeast 2, HSF-1 act, PvdQ inh)
Fc1ccc(CNCc2cccc(Br)c2)cc1	PvdQ inh 31
Cc1cc(-c2n[nH]c(=S)n2/N=C/C=C/c2ccccc2)n[nH]1	HSF-1 act 57
COC(=O)c1cc2c(ccn2-c2ccc(F)cc2)n1Cc1ccc(OC(C)=O)cc1	T cruzi inh 57.7
Cc1cccc(C)c1NC(=O)NS(=O)(=O)c1ccccc1	none (no result: T cruzi inh, PfHsp90 yeast 2, HSF-1 act, PvdQ inh)
CC1CCCN(C(=O)c2ccccc2OC2CCN(S(C)(=O)=O)CC2)C1 (centres undefined)	HSF-1 act 64
Cc1cccc(NC(=O)c2ccc([N+](=O)[O-])s2)c1C	T cruzi inh 66, HSF-1 act 56
O=C(N/N=C/c1ccccc1Cl)c1ccc(F)cc1	HSF-1 act 56
COc1ccc(C2CC(=O)C(c3cccc(F)c3)=CN2Cc2ccccc2)cc1 (centres undefined)	none (no result: T cruzi inh, Glyco luc inh, PfHsp90 yeast 2, HSF-1 act, PvdQ inh)
Cc1cc(C)c(C2=NOC3c4ccccc4OCC23)c(C)c1 (centres undefined)	none (no result: T cruzi inh, Glyco luc inh, PfHsp90 yeast 2, HSF-1 act, PvdQ inh)
CCOC(=O)CSc1nc(-c2ccncc2)ccc1C#N	HSF-1 act 64 (no result: CaV13 ICDI inh)
COc1ccc(S(=O)(=O)NC(=O)C2(C)CCN2C(=O)CC2CCCC2)cc1 (centres undefined)	none (no result: T cruzi inh, PfHsp90 yeast 2, HSF-1 act, PvdQ inh)
CC(C)NC(=O)N(C)C[C@@H]1OCc2cn(nn2)CCCC(=O)N([C@@H](C)CO)C[C@H]1C	none (no result: T cruzi inh, Glyco luc inh, PfHsp90 yeast 2, HSF-1 act, PvdQ inh)
Cc1cc2c(nc1C)CCCN2S(=O)(=O)c1ccc(F)cc1	none (no result: T cruzi inh, Glyco luc inh, PfHsp90 yeast 2, HSF-1 act, PvdQ inh)
COc1ccc(NC(=O)/C(Cl)=C(/Cl)S(=O)Cc2ccc(Cl)cc2)cn1 (centres undefined)	PfHsp90 yeast 2 106 (no result: T cruzi inh, HSF-1 act)
CCCCSc1nc2sc3c(c2c(=O)n1-c1ccccc1)CCN(C)C3	T cruzi inh 55
CCOc1ccc(/C=N/Nc2ccccn2)cc1OC	none
CC(C)C[C@H]1CN([C@@H](Cc2ccccc2)CN2CCC[C@@H]2CN2C(=O)C(=O)NC[C@@H]2Cc2ccccc2)C(=O)C(=O)N1CCc1ccccc1	none (no result: T cruzi inh, PfHsp90 yeast 2, HSF-1 act, PvdQ inh)
CCN(CC)C(=O)CSc1ncnc2sc(C)c(C)c12	HSF-1 act 51.6
CCCOc1ccc(N2C(=O)CC(N(CCc3ccc(OC)c(OC)c3)C(=S)Nc3ccccc3)C2=O)cc1 (centres undefined)	T cruzi inh 64 (no result: CaV13 ICDI inh)
CC1CCN(C(=O)c2ncn3c2C(=O)NC[C@H]3C)CC1	none (no result: T cruzi inh, Glyco luc inh, PfHsp90 yeast 2, HSF-1 act, PvdQ inh)
CC(=O)Nc1sc2c(c1C(N)=O)CCN(Cc1ccccc1)C2	none
NN=C1c2ccccc2-c2ccc(N)cc21	none (no result: T cruzi inh, HSF-1 act)
Cc1cc(Cl)n2c(nc3cc(F)c(F)cc32)c1C#N	T cruzi inh 79.0, PfHsp90 yeast 2 inconclusive, HSF-1 act 178.8
O=C(NCCc1ccc(F)cc1)Nc1ccc2c(c1)OCO2	none
CCC(c1nnnn1C(C)(C)C)N(Cc1ccco1)Cc1cc2cccc(C)c2[nH]c1=O (centres undefined)	HSF-1 act 66.4 (no result: PfHsp90 yeast 2)
c1ccc(-c2c[n+]3c(n2-c2ccccc2)CCC3)cc1	none
C/C(Cn1cnc([N+](=O)[O-])n1)=N/NC(=O)COc1ccccc1Cl	T cruzi inh 56
C=CCn1c(SCc2ccccc2Cl)nnc1-c1sc2nc(C)cc(C)c2c1N	T cruzi inh 63
Cc1ccc(C=Nc2ccc(N(C)C)cc2)o1	T cruzi inh 61
O=C(O)[C@@H]1C[C@@H](O)CN1	none (no result: T cruzi inh, Glyco luc inh, PfHsp90 yeast 2, HSF-1 act, PvdQ inh)
CCC(=O)N1CCN(c2ccc(NC(=O)c3ccc([N+](=O)[O-])o3)cc2Cl)CC1	HSF-1 act 128
COc1ccc(NC(=O)COC(=O)COc2cccc(Br)c2)cc1OC	none
CCN1CCc2c(sc(NC(=O)c3ccc4ccccc4c3)c2C(N)=O)C1	T cruzi inh 62
Cc1ccccc1CN1C[C@H]2CON(C)[C@H]2C[C@H]1c1cccc(Br)c1	none (no result: T cruzi inh, CaV13 ICDI inh, PfHsp90 yeast 2, HSF-1 act, PvdQ inh)
Cc1nc2ncccn2c1-c1csc(Nc2ccc(N(C)C)cc2)n1	Glyco luc inh 51
CS/C(N)=N/N=C/c1cc(C)ccc1O	HSF-1 act 139.9
N#CCCN(CCC#N)S(=O)(=O)c1ccc(C(=O)Nc2nc(-c3ccccc3)c(C(=O)c3ccccc3)s2)cc1	none
O=[N+]([O-])c1ccc(Cl)c(/C=N/n2c(-c3ccncc3)n[nH]c2=S)c1	HSF-1 act 243
CCCN1CCCc2cc(CN)ccc21	T cruzi inh 89.0 (no result: HSF-1 act)
C=CCN(CC=C)Cc1cc(=O)oc2cc(C)c(C)cc12	none (no result: T cruzi inh, PfHsp90 yeast 2, HSF-1 act, PvdQ inh)
Cc1nn(Cc2ccc(Cl)cc2Cl)c(Cl)c1/C=N/NC(=O)CNc1cccc(C(F)(F)F)c1	T cruzi inh 71 (no result: Glyco luc inh, CaV13 ICDI inh, PfHsp90 yeast 2, HSF-1 act, PvdQ inh)
C#CCNC[C@@H]1CSCCS(=O)(=O)N1	none (no result: T cruzi inh, Glyco luc inh, PfHsp90 yeast 2, HSF-1 act, PvdQ inh)
COCCCn1cnn2c(=O)c3ccccc3nc2c1=O	none (no result: T cruzi inh, Glyco luc inh, PfHsp90 yeast 2, HSF-1 act, PvdQ inh)
